Experiment [1] concerns the target ALK tyrosine kinase receptor (Homo sapiens, UniProt Q9UM73). The experiment in a line: Inhibition of ALK by TR-FRET based LanthaScreen assay. The essentials:
(§1)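 TR-FRET LanthaScreen kinase assay with phosphorylation of a substrate; FGFR3 used as the K651E mutant. IC50 derived from two independent experiments; for some compounds, ALK and cKIT values are averages ± SDs of three independent experiments.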
Background: TR-FRET usually uses a lanthanide donor and a delayed reading to cut background.

The target of the next experiment is Ephrin type-B receptor 4 (Homo sapiens, UniProt P54760). The experiment in a line: Inhibition of EPHB4 by TR-FRET based LanthaScreen assay. The essentials: as §1
In experiment [2] the target is Cyclin-dependent kinase 2 (Homo sapiens, UniProt P24941). Nature of the experiment: Inhibition of CDK2A by Caliper mobility shift assay. The method in brief: (§2)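 Caliper microfluidic mobility shift readout of substrate phosphorylation, run per the group's earlier kinase protocol. IC50 taken from two independent experiments.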
The target in experiment [3] is Serine/threonine-protein kinase N1 (Homo sapiens, UniProt Q16512). The experiment in a line: Inhibition of PKN1 by Caliper mobility shift assay. The essentials:
(§3)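 Caliper mobility shift kinase assay with phosphorylation of a substrate; IC50 derived from two independent experiments.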

The target in experiment [4] is cAMP-dependent protein kinase catalytic subunit alpha (Homo sapiens, UniProt P17612). The experiment in a line: Inhibition of PKAalpha by Caliper mobility shift assay.
The target in experiment [5] is Rho-associated protein kinase 2 (Homo sapiens, UniProt O75116). The experiment in a line: Inhibition of ROCK2 by Caliper mobility shift assay. The method in brief: as §3
For experiment [6], the target named is Insulin-like growth factor 1 receptor (Homo sapiens, UniProt P08069). Nature of the experiment: Inhibition of IGF1R by TR-FRET based LanthaScreen assay. The method in brief: as §1
In experiment [7] the target is Tyrosine-protein kinase JAK3 (Homo sapiens, UniProt P52333). Nature of the experiment: Inhibition of JAK3 by Caliper mobility shift assay. The method in brief: as §3
The target of experiment [8] is Glycogen synthase kinase-3 beta (Homo sapiens, UniProt P49841). Nature of the experiment: Inhibition of GSK3-beta by TR-FRET based LanthaScreen assay. The method in brief:
as §1

Experiment [9] concerns the target Mitogen-activated protein kinase 14 (Homo sapiens, UniProt Q16539). The experiment in a line: Inhibition of p38alpha by Caliper mobility shift assay. The essentials:
as §2

A further experiment has as its target Ephrin type-A receptor 4 (Homo sapiens, UniProt P54764). The experiment in a line: Inhibition of EPHA4 by TR-FRET based LanthaScreen assay. The essentials:
as §1

The target in experiment [10] is Serine/threonine-protein kinase N2 (Homo sapiens, UniProt Q16513). The experiment in a line: Inhibition of PKN2 by Caliper mobility shift assay. The method in brief:
as §3

Experiment [11] deals with Tyrosine-protein kinase JAK1 (Homo sapiens, UniProt P23458). Nature of the experiment: Inhibition of JAK1 by TR-FRET based LanthaScreen assay.
Experiment [12] concerns the target Tyrosine-protein kinase receptor UFO (Homo sapiens, UniProt P30530). Nature of the experiment: Inhibition of Axl by TR-FRET based LanthaScreen assay. The essentials:
as §1

In a further experiment the target is Insulin receptor (Homo sapiens, UniProt P06213). The experiment in a line: Inhibition of INSR by TR-FRET based LanthaScreen assay. The essentials:
as §1

A further experiment addresses Aurora kinase A (Homo sapiens, UniProt O14965). Nature of the experiment: Inhibition of Aurora A kinase by Caliper mobility shift assay. The method in brief:
as §3

In experiment [13] the target is 3-phosphoinositide-dependent protein kinase 1 (Homo sapiens) (UniProt O15530). Nature of the experiment: Inhibition of PDK1 by Caliper mobility shift assay.
Experiment [14] has as its target Receptor tyrosine-protein kinase erbB-2 (Homo sapiens, UniProt P04626). Nature of the experiment: Inhibition of HER2 by TR-FRET based LanthaScreen assay. The essentials: as §1
The target in experiment [15] is Tyrosine-protein kinase ZAP-70 (Homo sapiens, UniProt P43403). Nature of the experiment: Inhibition of ZAP70 by TR-FRET based LanthaScreen assay. The method in brief:
as §1

Experiment [16] addresses Hepatocyte growth factor receptor (Homo sapiens, UniProt P08581). The experiment in a line: Inhibition of HGFR by TR-FRET based LanthaScreen assay. The method in brief: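 LanthaScreen TR-FRET kinase format, run per the group's earlier protocol. IC50 from two independent experiments; for some compounds, PDGFRα and VEGFR2 values are means ± SD of three independent runs. The FGFR3 used was the K651E mutant.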

Experiment [17] deals with Proto-oncogene tyrosine-protein kinase receptor Ret (Homo sapiens, UniProt P07949). Nature of the experiment: Inhibition of RET by TR-FRET based LanthaScreen assay. The essentials: as §1
The target in experiment [18] is Fibroblast growth factor receptor 3 (Homo sapiens, UniProt P22607). The experiment in a line: Inhibition of FGFR3 by TR-FRET based LanthaScreen assay. The essentials:
as §1

Experiment [19] has as its target Tyrosine-protein kinase JAK2 (Homo sapiens, UniProt O60674). The experiment in a line: Inhibition of JAK2 by TR-FRET based LanthaScreen assay.

Each structure is given as a SMILES string. Some results are limits rather than exact numbers.

Chain of Ephrin type-A receptor 4 (P54764 whole entry): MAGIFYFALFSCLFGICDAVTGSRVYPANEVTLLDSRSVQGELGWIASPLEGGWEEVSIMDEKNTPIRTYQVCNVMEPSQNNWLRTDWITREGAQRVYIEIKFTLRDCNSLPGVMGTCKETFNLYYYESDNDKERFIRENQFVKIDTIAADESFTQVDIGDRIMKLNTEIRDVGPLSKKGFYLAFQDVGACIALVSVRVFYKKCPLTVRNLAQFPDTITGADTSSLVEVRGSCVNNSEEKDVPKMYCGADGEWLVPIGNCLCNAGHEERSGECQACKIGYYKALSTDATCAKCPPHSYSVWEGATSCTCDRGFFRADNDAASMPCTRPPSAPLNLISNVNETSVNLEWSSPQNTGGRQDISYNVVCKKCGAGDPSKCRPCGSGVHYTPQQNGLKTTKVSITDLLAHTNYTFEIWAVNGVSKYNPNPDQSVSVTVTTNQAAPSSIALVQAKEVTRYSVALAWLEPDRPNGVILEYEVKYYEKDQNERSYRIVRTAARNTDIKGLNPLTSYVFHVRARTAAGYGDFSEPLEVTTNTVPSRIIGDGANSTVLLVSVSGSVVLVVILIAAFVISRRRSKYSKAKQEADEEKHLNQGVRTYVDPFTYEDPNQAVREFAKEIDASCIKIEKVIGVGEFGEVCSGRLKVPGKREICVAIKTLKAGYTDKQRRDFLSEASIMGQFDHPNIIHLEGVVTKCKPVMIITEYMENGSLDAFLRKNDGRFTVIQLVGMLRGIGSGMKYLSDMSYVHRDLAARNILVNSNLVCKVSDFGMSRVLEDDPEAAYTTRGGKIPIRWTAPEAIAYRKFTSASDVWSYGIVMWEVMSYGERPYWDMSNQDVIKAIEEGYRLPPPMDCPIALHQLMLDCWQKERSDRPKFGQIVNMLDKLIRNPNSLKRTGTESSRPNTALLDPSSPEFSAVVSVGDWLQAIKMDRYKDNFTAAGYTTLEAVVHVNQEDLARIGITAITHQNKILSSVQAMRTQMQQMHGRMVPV
Chain of Receptor tyrosine-protein kinase erbB-2 (P04626 whole entry): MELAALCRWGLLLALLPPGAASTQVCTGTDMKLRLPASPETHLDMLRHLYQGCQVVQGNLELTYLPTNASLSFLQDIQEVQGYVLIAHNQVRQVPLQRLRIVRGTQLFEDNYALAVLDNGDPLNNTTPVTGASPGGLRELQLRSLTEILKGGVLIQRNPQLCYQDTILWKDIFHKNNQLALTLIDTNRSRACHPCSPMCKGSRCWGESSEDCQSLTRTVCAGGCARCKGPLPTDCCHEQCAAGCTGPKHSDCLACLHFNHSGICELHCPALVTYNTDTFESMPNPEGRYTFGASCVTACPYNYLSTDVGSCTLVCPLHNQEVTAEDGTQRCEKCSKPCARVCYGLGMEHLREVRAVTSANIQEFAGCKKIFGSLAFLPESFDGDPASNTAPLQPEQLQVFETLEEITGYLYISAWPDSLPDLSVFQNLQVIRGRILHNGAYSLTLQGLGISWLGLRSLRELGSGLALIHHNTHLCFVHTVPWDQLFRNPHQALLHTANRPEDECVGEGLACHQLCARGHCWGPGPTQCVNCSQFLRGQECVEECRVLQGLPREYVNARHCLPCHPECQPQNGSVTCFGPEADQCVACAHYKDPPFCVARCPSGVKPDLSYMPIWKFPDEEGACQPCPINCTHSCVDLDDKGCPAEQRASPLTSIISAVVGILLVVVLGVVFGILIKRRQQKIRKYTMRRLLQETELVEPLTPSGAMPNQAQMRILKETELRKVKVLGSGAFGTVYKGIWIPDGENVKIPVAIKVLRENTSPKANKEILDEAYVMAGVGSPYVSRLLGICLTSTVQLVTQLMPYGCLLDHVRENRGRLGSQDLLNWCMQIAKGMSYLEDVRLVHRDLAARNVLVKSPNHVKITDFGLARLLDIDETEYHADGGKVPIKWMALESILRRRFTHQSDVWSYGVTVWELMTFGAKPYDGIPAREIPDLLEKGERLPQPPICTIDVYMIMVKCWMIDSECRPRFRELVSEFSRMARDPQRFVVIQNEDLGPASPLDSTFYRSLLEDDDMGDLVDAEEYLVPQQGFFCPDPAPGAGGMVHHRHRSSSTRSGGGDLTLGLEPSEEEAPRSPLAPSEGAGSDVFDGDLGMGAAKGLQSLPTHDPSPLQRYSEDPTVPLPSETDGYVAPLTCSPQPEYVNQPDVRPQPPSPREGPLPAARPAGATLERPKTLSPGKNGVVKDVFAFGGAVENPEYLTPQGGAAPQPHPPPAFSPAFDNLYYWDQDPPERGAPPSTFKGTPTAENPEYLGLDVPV
Chain of Serine/threonine-protein kinase N2 (Q16513 whole entry): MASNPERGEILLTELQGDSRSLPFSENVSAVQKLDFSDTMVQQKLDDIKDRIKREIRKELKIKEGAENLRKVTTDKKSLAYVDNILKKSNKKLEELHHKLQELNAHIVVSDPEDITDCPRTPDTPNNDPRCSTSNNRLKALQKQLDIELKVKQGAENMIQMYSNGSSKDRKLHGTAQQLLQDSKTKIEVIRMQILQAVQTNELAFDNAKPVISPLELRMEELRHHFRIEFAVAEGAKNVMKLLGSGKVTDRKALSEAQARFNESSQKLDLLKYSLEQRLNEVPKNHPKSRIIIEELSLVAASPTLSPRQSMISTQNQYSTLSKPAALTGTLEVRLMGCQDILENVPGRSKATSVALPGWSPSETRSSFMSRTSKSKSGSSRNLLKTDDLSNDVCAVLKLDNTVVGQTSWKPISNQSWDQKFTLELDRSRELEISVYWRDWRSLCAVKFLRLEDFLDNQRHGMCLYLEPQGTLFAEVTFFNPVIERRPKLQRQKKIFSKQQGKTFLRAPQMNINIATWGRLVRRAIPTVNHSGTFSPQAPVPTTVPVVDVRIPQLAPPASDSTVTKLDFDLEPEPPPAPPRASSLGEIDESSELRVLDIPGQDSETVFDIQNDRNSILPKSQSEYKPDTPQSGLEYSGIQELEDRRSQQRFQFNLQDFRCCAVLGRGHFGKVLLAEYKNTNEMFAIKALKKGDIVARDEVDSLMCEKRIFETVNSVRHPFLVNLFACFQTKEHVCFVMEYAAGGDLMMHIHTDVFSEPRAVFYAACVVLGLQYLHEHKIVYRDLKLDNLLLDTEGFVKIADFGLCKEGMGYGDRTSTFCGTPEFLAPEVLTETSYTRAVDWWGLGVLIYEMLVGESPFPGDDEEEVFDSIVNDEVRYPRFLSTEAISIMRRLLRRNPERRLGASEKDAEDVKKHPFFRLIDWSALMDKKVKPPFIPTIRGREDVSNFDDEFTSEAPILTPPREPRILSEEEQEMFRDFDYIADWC
Chain of Hepatocyte growth factor receptor (P08581 whole entry): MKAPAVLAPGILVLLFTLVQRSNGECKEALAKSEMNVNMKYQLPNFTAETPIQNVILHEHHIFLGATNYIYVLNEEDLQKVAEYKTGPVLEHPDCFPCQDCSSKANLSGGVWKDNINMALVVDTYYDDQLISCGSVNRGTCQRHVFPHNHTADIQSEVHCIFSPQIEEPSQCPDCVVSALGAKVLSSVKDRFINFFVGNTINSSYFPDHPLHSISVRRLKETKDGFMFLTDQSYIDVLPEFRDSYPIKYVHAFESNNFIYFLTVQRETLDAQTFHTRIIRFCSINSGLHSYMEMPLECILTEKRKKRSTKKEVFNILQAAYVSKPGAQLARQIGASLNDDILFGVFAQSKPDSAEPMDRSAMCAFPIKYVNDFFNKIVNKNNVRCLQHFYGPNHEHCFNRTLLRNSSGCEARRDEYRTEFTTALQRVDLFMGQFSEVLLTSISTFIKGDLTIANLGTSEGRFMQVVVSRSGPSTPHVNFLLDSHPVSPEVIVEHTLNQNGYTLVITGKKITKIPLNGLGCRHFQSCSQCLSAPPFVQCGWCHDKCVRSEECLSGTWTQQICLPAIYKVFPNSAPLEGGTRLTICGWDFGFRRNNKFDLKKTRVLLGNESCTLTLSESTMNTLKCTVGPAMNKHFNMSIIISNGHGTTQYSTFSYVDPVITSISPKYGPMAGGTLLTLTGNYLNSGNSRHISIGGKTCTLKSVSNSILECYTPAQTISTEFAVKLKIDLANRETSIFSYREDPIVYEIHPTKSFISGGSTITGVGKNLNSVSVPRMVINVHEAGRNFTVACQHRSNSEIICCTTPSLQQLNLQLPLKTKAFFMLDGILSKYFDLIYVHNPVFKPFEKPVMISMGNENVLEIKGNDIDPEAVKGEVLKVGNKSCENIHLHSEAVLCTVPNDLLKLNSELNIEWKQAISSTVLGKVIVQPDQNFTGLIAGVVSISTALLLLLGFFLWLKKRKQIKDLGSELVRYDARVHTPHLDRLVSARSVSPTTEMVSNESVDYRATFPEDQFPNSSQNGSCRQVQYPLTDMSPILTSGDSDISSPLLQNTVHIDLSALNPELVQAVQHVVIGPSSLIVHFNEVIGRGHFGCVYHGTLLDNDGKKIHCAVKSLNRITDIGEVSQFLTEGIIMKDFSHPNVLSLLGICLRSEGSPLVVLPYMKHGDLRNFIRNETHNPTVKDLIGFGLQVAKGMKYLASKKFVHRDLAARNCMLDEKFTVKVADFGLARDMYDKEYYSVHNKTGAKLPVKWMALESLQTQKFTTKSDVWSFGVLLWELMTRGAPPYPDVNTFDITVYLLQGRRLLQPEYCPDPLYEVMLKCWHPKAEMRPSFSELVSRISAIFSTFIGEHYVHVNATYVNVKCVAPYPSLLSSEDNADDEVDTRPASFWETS
Chain of Mitogen-activated protein kinase 14 (Q16539 whole entry): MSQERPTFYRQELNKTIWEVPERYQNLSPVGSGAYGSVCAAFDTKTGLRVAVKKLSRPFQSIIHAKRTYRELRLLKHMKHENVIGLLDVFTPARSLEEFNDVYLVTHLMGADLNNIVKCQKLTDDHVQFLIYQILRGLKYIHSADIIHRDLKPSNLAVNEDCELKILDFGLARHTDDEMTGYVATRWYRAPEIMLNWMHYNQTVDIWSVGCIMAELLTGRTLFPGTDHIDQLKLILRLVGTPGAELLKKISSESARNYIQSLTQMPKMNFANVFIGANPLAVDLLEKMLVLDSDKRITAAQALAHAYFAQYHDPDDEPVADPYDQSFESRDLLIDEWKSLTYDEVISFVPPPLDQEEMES

For orientation: IC50 means the point on the concentration scale where inhibition reaches its midpoint. For the compound `COc1cc(O)c2c(c1)CCCC(=O)C(=O)C(O)CCC[C@H](C)OC2=O` (stereo partly drawn) [L-783277], the IC50 in experiment [1] was 0.763 µM; at Ephrin type-B receptor 4, more than 10 µM; in experiment [2], more than 10 µM; in experiment [3] it was more than 10 µM; in experiment [4], more than 10 µM; in [5] it was more than 10 µM. Further, the IC50 (in [6]; in experiment [7]; in [8]; in experiment [9]; on Ephrin type-A receptor 4; in experiment [10]) was more than 10 µM each time. The IC50 (in experiment [11]; in experiment [12]; on Insulin receptor; at Aurora kinase A; in experiment [13]; in experiment [14]) was more than 10 µM each time. For the same compound, the IC50 in experiment [15], in [16], in experiment [17], in experiment [18] and in [19] was more than 10 µM in each case.

Source of the values: BindingDB's records for doi:10.1021/ml1001807 (2011).
